Structures are written as SMILES. Calls of active or inactive are those of the source. No cut-off for these calls is given here.

The experiment deals with Putative P2Y purinoceptor 10 (Mus musculus) (UniProt Q8BFU7). The experiment in a line: Agonist activity at mouse P2Y10 receptor expressed in McA-RH7777 cells assessed as actin stress fiber formation at 1 uM after 30 mins by confocal microscopy. In kind it is cell-based. In short, it runs like this: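 McA-RH7777 cells stably expressing mouse P2Y10, or mock retrovirus-infected, were grown on collagen I and serum-starved 1 h. They were stimulated with 1 μM compound in serum-free DMEM containing 0.01% fatty-acid-free BSA. […] F-actin fibers were imaged by confocal microscopy.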
Chain of Putative P2Y purinoceptor 10 (Mus musculus) (Q8BFU7 whole entry): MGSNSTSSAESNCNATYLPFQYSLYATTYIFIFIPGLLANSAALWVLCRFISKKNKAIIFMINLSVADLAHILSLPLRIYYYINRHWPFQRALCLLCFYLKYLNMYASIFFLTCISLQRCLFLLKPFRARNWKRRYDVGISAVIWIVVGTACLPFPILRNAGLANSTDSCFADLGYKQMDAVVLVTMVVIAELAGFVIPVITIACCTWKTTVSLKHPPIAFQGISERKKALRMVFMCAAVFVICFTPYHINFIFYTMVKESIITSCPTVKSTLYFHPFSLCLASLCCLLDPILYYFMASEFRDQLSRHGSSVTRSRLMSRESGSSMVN
With `CCCCCCCCCCCOc1ccccc1CCC(=O)OCCCOP(=O)(O)OC[C@H](N)C(=O)O`, the outcome was Active.
As for `CCCCCCCC/C=C\CCCCCCCC(=O)OC[C@@H](O)COP(=O)(O)OC[C@H](N)C(=O)O`, the entry is “Active”; as for `CCCCCCCCCCCOc1ccccc1CCC(=O)OCC(F)(F)COP(=O)(O)OC[C@H](N)C(=O)O`, “Active”.
Then `CCCCCCCCCCCOc1cccc(CCC(=O)NC[C@@H](O)COP(=O)(O)O[C@@H](C)[C@H](N)C(=O)O)c1`, with “inactive”.
